From ChEMBL document CHEMBL1157246, “Cytotoxic isomalabaricane triterpenes from the marine sponge Rhabdastrella globostellata” (2006) come the findings set out here.

For assay [1], the system named is Saccharomyces cerevisiae. Put plainly: Antifungal activity against Saccharomyces cerevisiae after 24 hrs by agar diffusion assay. In kind it is functional, organism-based. Put shortly:
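S. cerevisiae was inoculated on YPD agar, and MeOH-dissolved compounds were applied on 5 mm disks. Inhibition zones were recorded after 24 h at 27 °C, with nystatin 5 µg as positive control.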

The test system of assay [2] is L5178Y. Briefly: Cytotoxicity against mouse L5178Y cells at 10 ug/mL after 72 hrs by MTT assay. In kind it is functional. In a few lines:
(§1)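 Exponentially growing cells (3750 per well) were exposed to samples from EtOH 96% stocks for 72 h at 37 °C in 5% CO2. MTT (20 µL of 5 mg/mL in PBS, pH 7.4) was added for 3 h 45 min, then formazan was released with DMSO and read at 520 nm. Survival % was taken relative to untreated cells, with media containing 0.1% EGMME/DMSO as controls. Assays were run in triplicate and repeated three times.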
A general note: Tetrazolium assays rely on reduction of a dye to a coloured formazan, in cell work by metabolically active cells.

Assay [3] concerns L5178Y. Briefly: Cytotoxicity against mouse L5178Y cells at 3 ug/mL after 72 hrs by MTT assay. The class given is functional. Put shortly:
as §1

For assay [4], the system named is L5178Y. Put plainly: Cytotoxicity against mouse L5178Y cells after 72 hrs by MTT assay. The class given is functional. In a few lines: as §1
Assay [5] relates to HeLa. Put plainly: Cytotoxicity against human HeLa cells at 10 ug/mL after 72 hrs by MTT assay. In kind it is functional. Put shortly:
as §1

For assay [6], the system named is HeLa. Put plainly: Cytotoxicity against human HeLa cells at 3 ug/mL after 72 hrs by MTT assay. The class given is functional. Put shortly: as §1
Assay [7] deals with HeLa. Briefly: Cytotoxicity against human HeLa cells after 72 hrs by MTT assay. The class given is functional. Put shortly:
as §1

Assay [8] deals with PC-12. Briefly: Cytotoxicity against rat PC12 cells at 10 ug/mL after 72 hrs by MTT assay. To be noted: PC-12, 72 h. In kind it is functional. In a few lines: as §1
Assay [9] has as its system PC-12. Put plainly: Cytotoxicity against rat PC12 cells at 3 ug/mL after 72 hrs by MTT assay. The class given is functional. To be noted: PC-12, 72 h. Put shortly: as §1
Assay [10] concerns PC-12. Put plainly: Cytotoxicity against rat PC12 cells after 72 hrs by MTT assay. The class given is functional. In a few lines: as §1
Assay [11] deals with Escherichia coli. Briefly: Antibacterial activity against Escherichia coli DSM10290 at 10 ug after 24 hrs by agar diffusion assay. To be noted: read-out: IZ. The class given is functional. Put shortly:
(§2)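 Disks (5 mm) impregnated with compound dissolved in MeOH were laid on LB agar plates seeded with B. subtilis DSM2109 or E. coli DSM10290. Inhibition zones were read after 24 h at 37 °C. Streptomycin and gentamycin, 5 µg each, served as positive controls.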
A general note: In agar diffusion tests the substance spreads into inoculated agar from a disc or well.

Assay [12] has as its system HeLa. Put plainly: Cytotoxicity against human HeLa cells at 30 ug/mL after 72 hrs by MTT assay. In kind it is functional, cell-based. Put shortly: as §1
The subject of assay [13] is PC-12. Briefly: Cytotoxicity against rat PC12 cells at 30 ug/mL after 72 hrs by MTT assay. The class given is functional, cell-based. Put shortly:
as §1

Assay [14] has as its system Bacillus subtilis. Briefly: Antibacterial activity against Bacillus subtilis DSM2109 at 10 ug after 24 hrs by agar diffusion assay. The class given is functional. To be noted: read-out: IZ. In a few lines:
as §2

Assay [15] relates to Bacillus subtilis. Briefly: Antibacterial activity against Bacillus subtilis DSM2109 at 5 ug after 24 hrs by agar diffusion assay. In kind it is functional. To be noted: read-out: IZ. Put shortly:
as §2

Assay [16] concerns Escherichia coli. Put plainly: Antibacterial activity against Escherichia coli DSM10290 at 5 ug after 24 hrs by agar diffusion assay. The class given is functional. To be noted: read-out: IZ. In a few lines: as §2
Assay [17] concerns Saccharomyces cerevisiae. Put plainly: Antifungal activity against Saccharomyces cerevisiae at 5 ug after 24 hrs by agar diffusion assay. The class given is functional, organism-based. In a few lines: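 Paper disks (5 mm diameter) loaded with test material dissolved in MeOH were placed on YPD agar plates inoculated with S. cerevisiae. After 24 h of incubation at 27 °C, the zone of inhibition (mm) was recorded.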

Activity calls are given as the source filed them. The rule behind the calls is not given here. A value given as a limit tells only on which side of the number the result lay.

In the case of `CC(=O)O[C@@H]1CC[C@@]2(C)[C@@H](CC[C@]3(C)/C(=C(C)/C=C/C=C(\C)C(CC=C(C)C)O[C@@H]4OC[C@H](O)[C@H](O)[C@@H]4O)C(=O)C[C@@H]23)C1(C)C` (some centres not stated), the result in the assay with Saccharomyces cerevisiae [1] was inactive. In addition, the inhibition at 10 µg/mL was 100% with L5178Y [2], 56% in the assay on HeLa [5] and 38% in the assay on PC-12 [8]. For the same compound, the inhibition at 3 µg/mL with L5178Y [3] is 100%; in the assay on HeLa [6] it was 0%; with PC-12 [9] it was 0%. Further, the results for the ED50 in the assay on L5178Y [4], with HeLa [7] and in the assay with PC-12 [10] were 0.22 nmol, 22.76 nmol and 21.54 nmol, respectively.

Take `CC(C)=CCC(O[C@H]1OC[C@@H](O)[C@@H](O)[C@H]1O)/C(C)=C/C=C/C(C)=C1\C(=O)C[C@H]2[C@@]3(C)CC[C@@H](O)C(C)(C)[C@@H]3CC[C@]12C` (some centres not stated): in the assay with Saccharomyces cerevisiae [1], the outcome was inactive. Besides, in the assay on Escherichia coli [11], the zone of inhibition at 10 µg/disc was 12 mm. Also, the inhibition at 10 µg/mL is 100% in the assay with L5178Y [2], 100% in the assay on HeLa [5] and 54% with PC-12 [8]. Also, the values for the inhibition at 3 µg/mL with L5178Y [3], in the assay with HeLa [6] and in the assay with PC-12 [9] were 100%, 26% and 33%, respectively. Also, the values for the ED50 in the assay on L5178Y [4], in the assay with HeLa [7] and in the assay with PC-12 [10] were 2.4 nmol, 8.14 nmol and 27.63 nmol, respectively.

In the case of `COC(/C=C/C(C)=C/C=C/C(C)=C1/C(=O)C[C@H]2[C@@]3(C)CC[C@@H](O)[C@](C)(C(=O)O)[C@@H]3CC[C@]12C)C(C)(C)O` (some centres not stated) [GLOBOSTELLATIC ACID D, G], the outcome with Saccharomyces cerevisiae [1] was inactive. For the same compound, the zone of inhibition at 10 µg/disc with Escherichia coli [11] is 10 mm. The inhibition at 10 µg/mL in the assay with L5178Y [2] turned out to be 100%; with HeLa [5], 25%; in the assay on PC-12 [8], 42%. For the same compound, the results for the inhibition at 3 µg/mL with L5178Y [3], with HeLa [6] and with PC-12 [9] were 100%, 4% and 18%, respectively. In addition, the figures for the ED50 with L5178Y [4], with HeLa [7] and with PC-12 [10] were 0.39 nmol, 46.69 nmol and 30.33 nmol, respectively.

As for `C/C(C(=O)/C=C/C(C)=C/C=C/C(C)(C)O)=C1/C(=O)C[C@H]2[C@@]3(C)CC[C@@H](O)[C@](C)(C(=O)O)[C@@H]3CC[C@]12C` [GLOBOSTELLATIC ACID F], the result with Saccharomyces cerevisiae [1], with HeLa [12] and in the assay on PC-12 [13] was inactive. Also, the results for the inhibition at 10 µg/mL with L5178Y [2], in the assay on HeLa [5] and in the assay with PC-12 [8] were 100%, 0% and 0%, respectively. The inhibition at 3 µg/mL was 42% in the assay on L5178Y [3], 0% with HeLa [6] and 0% with PC-12 [9]. For the same compound, the ED50 in the assay with L5178Y [4] was determined as 10.36 nmol.

As for `CCOC(/C=C/C(C)=C/C=C/C(C)=C1/C(=O)C[C@H]2[C@@]3(C)CC[C@@H](O)[C@](C)(C(=O)O)[C@@H]3CC[C@]12C)C(C)(C)O` (some centres not stated) [GLOBOSTELLATIC ACID H, I], the result in the assay with Saccharomyces cerevisiae [1] was inactive. Moreover, the zone of inhibition at 10 µg/disc in the assay with Escherichia coli [11] stood at 10 mm. The figures for the inhibition at 10 µg/mL with L5178Y [2], in the assay with HeLa [5] and with PC-12 [8] were 100%, 23% and 41%, respectively. Further, the inhibition at 3 µg/mL stood at 100% in the assay with L5178Y [3], 8% in the assay with HeLa [6] and 16% in the assay on PC-12 [9]. The ED50 in the assay with L5178Y [4] worked out at 0.31 nmol; with HeLa [7], 46.05 nmol; in the assay on PC-12 [10] it was 28.07 nmol.

Turning to `CCOC(/C=C/C(C)=C/C=C/C(C)=C1/C(=O)C[C@H]2[C@@]3(C)CC[C@@H](OC(C)=O)[C@](C)(C(=O)O)[C@@H]3CC[C@]12C)C(C)(C)O` (some centres not stated) [GLOBOSTELLATIC ACID J, K], the result with Saccharomyces cerevisiae [1], with HeLa [12] and in the assay on PC-12 [13] was inactive. The inhibition at 10 µg/mL in the assay on L5178Y [2] was determined as 100%; in the assay on HeLa [5], 0%; in the assay on PC-12 [8], 0%. The inhibition at 3 µg/mL in the assay on L5178Y [3] came to 24%; in the assay with HeLa [6], 0%; with PC-12 [9], 0%. The compound further came in with an ED50 in the assay with L5178Y [4] of 8.28 nmol.

As to `CC(/C=C/C(O)C(C)(C)O)=C\C=C\C(C)=C1\C(=O)C[C@H]2[C@@]3(C)CC[C@@H](O)[C@](C)(C(=O)O)[C@@H]3CC[C@]12C` (some centres not stated) [GLOBOSTELLATIC ACID L, M], in the assay on Saccharomyces cerevisiae [1], the outcome was inactive. Moreover, the inhibition at 10 µg/mL came out at 100% in the assay with L5178Y [2], 42% in the assay with HeLa [5] and 30% in the assay with PC-12 [8]. The inhibition at 3 µg/mL in the assay with L5178Y [3] was 100%; in the assay on HeLa [6], 0%; in the assay on PC-12 [9] it was 0%. In addition, the ED50 came to 0.92 nmol with L5178Y [4], 27.87 nmol in the assay on HeLa [7] and 27.52 nmol in the assay on PC-12 [10].

On to `CC(=O)O[C@@H]1CC[C@@]2(C)[C@@H](CC[C@]3(C)/C(=C(\C)C(=O)/C=C/C(C)=C/C=C/C(C)(C)O)C(=O)C[C@@H]23)[C@@]1(C)C(=O)O` [GLOBOSTELLATIC ACIDS A], for which the outcome in the assay with Saccharomyces cerevisiae [1], in the assay with HeLa [12] and in the assay on PC-12 [13] was inactive. For the same compound, the inhibition at 10 µg/mL came out at 100% in the assay with L5178Y [2], 0% in the assay with HeLa [5] and 0% in the assay on PC-12 [8]. Also, the inhibition at 3 µg/mL came out at 100% in the assay on L5178Y [3], 0% in the assay on HeLa [6] and 0% in the assay on PC-12 [9].

As for `C/C(C(=O)/C=C/C(C)=C/C=C/C(C)(C)O)=C1/C(=O)C[C@H]2[C@@]3(C)CC[C@H](O)C(C)(C)[C@@H]3CC[C@]12C` [GLOBOSTELLETIN], the outcome in the assay with Saccharomyces cerevisiae [1] and in the assay on PC-12 [13] was inactive. Besides, the zone of inhibition at 10 µg/disc in the assay with Bacillus subtilis [14] was found to be 13 mm. In addition, in the assay on Bacillus subtilis [15], the zone of inhibition at 5 µg/disc came out at 12 mm. Also, the inhibition at 10 µg/mL in the assay on L5178Y [2] is 94%; with HeLa [5] it was 0%; in the assay on PC-12 [8], 0%. The inhibition at 3 µg/mL in the assay with L5178Y [3] came out at 66%; with HeLa [6], 0%; in the assay on PC-12 [9], 0%. Further, the ED50 is given as 5.34 nmol with L5178Y [4] and more than 60 nmol in the assay on HeLa [7].

Take `CN[C@@H]1[C@H](O[C@H]2[C@H](O[C@H]3[C@H](O)[C@@H](O)[C@H](N=C(N)N)[C@@H](O)[C@@H]3N=C(N)N)O[C@@H](C)[C@]2(O)C=O)O[C@@H](CO)[C@H](O)[C@H]1O` [STREPTOMYCIN]: the values for the zone of inhibition at 5 µg/disc in the assay with Escherichia coli [16] and in the assay with Bacillus subtilis [15] were 13 mm and 20 mm, respectively.

For the compound NYSTATIN, the inhibition zone (IZ) in the assay on Saccharomyces cerevisiae [17] is 12 mm.

A word on the inhibition: it is the percentage by which the read-out fell short of the control. Low readings indicate a response near the control, high ones a response far below the control.
